Drawing on ChEMBL document CHEMBL1146825, “Triaryl methane derivatives as antiproliferative agents” (Bioorg Med Chem Lett, 2004), this text covers IC50, inhibition and Cell for 19 compounds.

Structures are written as SMILES.

Experiment [1] relates to NIH3T3. Briefly: Mitogen-induced cell proliferation assay to evaluate the antiproliferative effect in NIH 3T3 cells. Type of experiment: functional, cell-based. The note with it: Mus musculus. Summed up:
(§1)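 NIH 3T3 mouse fibroblasts given a mitogenic stimulus (e.g. PDGF or bFGF) for 10 h, then [3H]thymidine added. Cultured a further 21 h at 37 C, 5% CO2, then washed four times with DME. Acid-precipitable radioactivity extracted with cold 10% TCA, neutralized with 0.3 N NaOH, and counted by scintillation.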

In experiment [2] the test system is NIH3T3. Briefly: Percent inhibition at 10 uM determined against mouse NIH 3T3 cells. Type of experiment: functional. In outline: as §1
The subject of experiment [3] is NCI-H460. Briefly: Effect of 50 uM compound on NCI-H460 non-small cell lung cancer cells cycle progression in G2-M phase by flow cytometry. The class given is functional, Homo sapiens. In outline: (§2)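 NCI-H460 cells serum-starved 56 h, then released into complete medium containing compound (25 or 50 uM) or 0.1% DMSO vehicle for 16 h. Harvested, washed in cold PBS, fixed in 70% ethanol at 4 C for at least 4 h. Treated with ribonuclease and propidium iodide 30 min at 37 C. DNA content read by flow cytometry; percent of cells in G0-G1, S and G2-M.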

The subject of experiment [4] is NCI-H460. Briefly: Effect of 25 uM compound on NCI-H460 non-small cell lung cancer cells cycle progression in S phase by flow cytometry. The class given is functional, Homo sapiens. Summed up: as §2
Experiment [5] deals with NCI-H460. Briefly: Effect of 25 uM compound on NCI-H460 non-small cell lung cancer cells cycle progression in G0G1 phase by flow cytometry. The class given is functional, Homo sapiens. Summed up: as §2
In general terms: A flow cytometer gives signals particle by particle.

Experiment [6] relates to NCI-H460. Briefly: Effect of 50 uM compound on NCI-H460 non-small cell lung cancer cells cycle progression in S phase by flow cytometry. Type of experiment: functional, Homo sapiens. Summed up: as §2
Experiment [7] relates to NCI-H460. Briefly: Effect of 25 uM compound on NCI-H460 non-small cell lung cancer cells cycle progression in G2M phase by flow cytometry. The class given is functional, Homo sapiens. In outline:
as §2

For experiment [8], the system named is NCI-H460. Briefly: Effect of 50 uM compound on NCI-H460 non-small cell lung cancer cells cycle progression in G0G1 phase by flow cytometry. The class given is functional, Homo sapiens. Summed up:
as §2

For orientation: IC50 means the concentration that gives 50% inhibition. A high value points to weaker potency. `OC(c1ccccc1)(c1ccccc1)c1ccccc1Cl`: the half-maximal inhibitory concentration (IC50) in experiment [1] was 2100 nM.
Compound `OC(c1ccccc1)(c1ccc(Br)cc1)c1ccc(Br)cc1` yielded an IC50 in experiment [1] of 500 nM.
In experiment [1], `OC(c1ccccc1)(c1ccccc1)C1CCCCC1` showed an IC50 of 9500 nM.
For the compound `N#CC(c1ccccc1)(c1ccccc1)C1CCCCC1`, the IC50 in experiment [1] stood at 900 nM.
On the same count and under the same terms, the result for `CCOC(=O)C(c1ccccc1)(c1ccccc1)N1CCCCC1` reads 2200 nM.
As usually defined, the inhibition is the change of the read-out against control, counted positive when it falls. Turning to `CCOC(c1ccccc1)(c1ccccc1)c1ccc(-c2ccccc2)cc1`, the inhibition at 10 µM in experiment [2] came to 99%. Also, the IC50 in experiment [1] stood at 2200 nM.
Turning to `OC(Cc1ccccc1)(c1ccccc1)c1ccccc1`, the Cell in experiment [3] worked out at 5%; in experiment [4], 44.63%; in experiment [5], 46.8%; in experiment [6] it was 25.09%; in experiment [7], 8.57%; in experiment [8] it was 69.91%. Besides, testing at 10 µM in experiment [2] gave an inhibition of 98%. This compound displayed an IC50 in experiment [1] of 400 nM.
Turning to `OC(c1ccccc1)(c1ccccc1)c1ccc(Cl)cc1`, in experiment [1], the IC50 worked out at 800 nM.
Same read-out and setting: the result for `N#CC(c1ccccc1)(c1ccccc1)c1ccccc1Cl` reads 2200 nM; that for `OC(c1ccccc1)(c1ccccc1)c1cccc2ccccc12`, 1600 nM.
`Oc1ccccc1C(O)(c1ccccc1)c1ccccc1Cl` (stereo not given) registered an inhibition at 10 µM in experiment [2] of 99%. This compound showed an IC50 in experiment [1] of 1000 nM.
Compound `Nc1ccc(C(O)(c2ccc(N)cc2)c2ccc(N)cc2)cc1` gave an IC50 in experiment [1] of 200 nM.
Consider `OC(c1ccccc1)(c1ccccc1)c1ccc(C(F)(F)F)cc1`, for which the IC50 in experiment [1] turned out to be 3100 nM.
`O=C(O)CC(c1ccccc1)(c1ccccc1)c1ccccc1Cl`: 1200 nM corresponded to half-maximal inhibition in experiment [1] (IC50).
Still for that read-out and setting: then `N#CC(c1ccccc1)(c1ccccc1)c1ccc([N+](=O)[O-])cc1`, with 1700 nM.
Same read-out and setting: the result for `Cc1ccc(C(O)(c2ccc(C)cc2)c2ccc(C)cc2)cc1` reads 3000 nM.
Regarding `O=[N+]([O-])c1ccc(C(O)(c2ccccc2)c2ccccc2)c(Cl)c1`, in experiment [2], the inhibition at 10 µM was determined as 94%. The same compound came in with an IC50 in experiment [1] of 300 nM.
`Clc1ccccc1C(c1ccccc1)c1ccccc1` [2-CHLOROPHENYL-BISPHENYLMETHANE(MAJOR)] gave an IC50 in experiment [1] of 3900 nM.
On to `OC(c1ccccc1)(c1ccccc1)c1ccccc1` [TRIPHENYLMETHANOL], for which the inhibition at 10 µM in experiment [2] amounted to 99%. In experiment [1], half-maximal inhibition (IC50) required 2000 nM.
